{
  "source": "ChEMBL document CHEMBL3286368",
  "about": "“Delayed and Prolonged Histone Hyperacetylation with a Selective HDAC1/HDAC2 Inhibitor” (ACS Med Chem Lett, 2014)",
  "key": {"[1]": {"tested_on": "Mus musculus", "experiment": "Dose normalized AUC in CD-1 mouse at 10 mg/kg, po", "type": "ADME, organism-based", "set-up": "dose 10 mg/kg, route oral", "conditions": "in vivo"}, "[2]": {"experiment": "Drug metabolism in dog hepatocytes assessed as hydrolysis of oxazolidinone group", "type": "ADME, cell-based, Canis lupus familiaris, Hepatocyte"}, "[3]": {"experiment": "Plasma clearance in beagle dog at 0.5 mg/kg, iv", "type": "ADME, organism-based, Canis lupus familiaris", "set-up": "dose 0.5 mg/kg, route intravenous", "in_short": "(§1)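 Intravenous dosing at 5 (mouse), 2 (rat), 0.5 (dog) and 0.5 (monkey) mg/kg. Plasma clearance, steady-state volume of distribution and half-life derived from the plasma profile.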"}, "[4]": {"experiment": "Cmax in CD1 nu/nu mouse xenografted with human HCT116 cells at 875 mg/kg, po administered biweekly for 3 weeks", "type": "ADME, organism-based, HCT-116", "set-up": "dose 875 mg/kg, route oral", "conditions": "in vivo", "in_short": "(§2)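 HCT116 cells (5 × 10^6 per mouse) injected subcutaneously into the right flank of CD1 nu/nu mice. Once tumors reached ~325 mm3, mice were randomized into groups of 12 and dosed orally for 21 days, once daily (qd) or biweekly (biw). Vehicle was 40% v/v PEG-400 plus 25% w/v HPβCD at 20 μL/g.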"}, "[5]": {"tested_on": "Canis familiaris", "experiment": "Dose normalized AUC in beagle dog at 1 mg/kg, po", "type": "ADME, organism-based, Canis lupus familiaris", "set-up": "dose 1 mg/kg, route oral", "conditions": "in vivo"}, "[6]": {"tested_on": "Mus musculus", "experiment": "Inhibition of HDAC in CD1 nu/nu mouse tumor xenografted with human HCT116 cells assessed as plasma drug level causing increase in H2BK5 acetylation at 200 mg/kg, po qd after 8 hrs by ELISA", "type": "functional, HCT-116"}, "[7]": {"experiment": "Half life in CD-1 mouse at 5 mg/kg, iv", "type": "ADME, organism-based", "set-up": "dose 5 mg/kg, route intravenous", "conditions": "in vivo", "in_short": "as §1"}, "[8]": {"experiment": "Plasma protein binding in CD-1 mouse at 2 uM", "type": "ADME, cell-free", "conditions": "read-out: PPB (converted)", "in_short": "(§3)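 Plasma protein binding measured in mouse, rat, dog and monkey plasma at 2 μM compound.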"}, "[9]": {"experiment": "AUC (0 to 24 hrs) in CD1 nu/nu mouse xenografted with human HCT116 cells at 150 mg/kg, po qd for 3 weeks", "type": "ADME, organism-based, HCT-116", "set-up": "time < 24 hr, dose 150 mg/kg, route oral", "conditions": "in vivo", "in_short": "(§4)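 HCT116 cells (5 × 10^6/mouse) injected sc into right flank of CD1 nu/nu mice; at ~325 mm3 tumors, randomized into groups of 12. Oral dosing 21 days, once daily or biweekly, in 40% v/v PEG-400 and 25% w/v HPβCD at 20 μL/g. […] Tumor size by caliper.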"}, "[10]": {"experiment": "Drug metabolism in human hepatocytes assessed as oxidation of piperidine ring", "type": "ADME, cell-based, Hepatocyte"}, "[11]": {"experiment": "Drug metabolism in liver microsomes (unknown origin) assessed as CYP-mediated oxidation", "type": "ADME"}, "[12]": {"experiment": "in vivo", "conditions": "CD1 nu/nu, mouse, po, 100 mg/kg"}, "[13]": {"tested_on": "HCT-116", "experiment": "cells", "type": "functional, Homo sapiens"}, "[14]": {"experiment": "Drug metabolism in human hepatocytes assessed as glucuronide conjugate level", "type": "ADME, cell-based, Hepatocyte"}, "[15]": {"tested_on": "Mus musculus", "experiment": "Inhibition of HDAC in CD1 nu/nu mouse tumor xenografted with human HCT116 cells assessed as plasma drug level causing increase in H2BK5 acetylation at 200 mg/kg, po qd after 24 hrs by ELISA", "type": "functional, HCT-116"}, "[16]": {"experiment": "Volume of distribution at steady state in CD-1 mouse at 5 mg/kg, iv", "type": "ADME, organism-based", "set-up": "dose 5 mg/kg, route intravenous", "conditions": "in vivo, read-out: Vdss", "in_short": "as §1"}, "[17]": {"experiment": "Cmax in CD1 nu/nu mouse xenografted with human HCT116 cells at 350 mg/kg, po administered biweekly for 3 weeks", "type": "ADME, organism-based, HCT-116", "set-up": "dose 350 mg/kg, route oral", "conditions": "in vivo", "in_short": "as §2"}, "[18]": {"experiment": "AUC (0 to 24 hrs) in CD1 nu/nu mouse xenografted with human HCT116 cells at 200 mg/kg, po qd for 3 weeks", "type": "ADME, organism-based, HCT-116", "set-up": "time < 24 hr, dose 200 mg/kg, route oral", "conditions": "in vivo", "in_short": "as §4"}, "[19]": {"tested_on": "Mus musculus", "experiment": "Inhibition of HDAC in CD1 nu/nu mouse tumor xenografted with human HCT116 cells assessed as plasma drug level causing increase in H2BK5 acetylation at 100 mg/kg, po bid after 8 hrs by ELISA", "type": "functional, HCT-116"}, "[20]": {"tested_on": "Mus musculus", "experiment": "Inhibition of HDAC in CD1 nu/nu mouse tumor xenografted with human HCT116 cells assessed as plasma drug level causing increase in H2BK5 acetylation at 67 mg/kg, po tid after 1 hr by ELISA", "type": "functional, HCT-116"}, "[21]": {"experiment": "in vivo", "conditions": "CD1 nu/nu, mouse, po, 200 mg/kg"}, "[22]": {"tested_on": "Mus musculus", "experiment": "Inhibition of HDAC in CD1 nu/nu mouse tumor xenografted with human HCT116 cells assessed as plasma drug level causing increase in H2BK5 acetylation at 100 mg/kg, po bid after 1 hr by ELISA", "type": "functional, HCT-116"}, "[23]": {"experiment": "Cmax in CD1 nu/nu mouse xenografted with human HCT116 cells at 200 mg/kg, po qd for 3 weeks", "type": "ADME, organism-based, HCT-116", "set-up": "dose 200 mg/kg, route oral", "conditions": "in vivo", "in_short": "as §2"}, "[24]": {"experiment": "AUC (0 to 24 hrs) in CD1 nu/nu mouse xenografted with human HCT116 cells at 350 mg/kg, po administered biweekly for 3 weeks", "type": "ADME, organism-based, HCT-116", "set-up": "time < 24 hr, dose 350 mg/kg, route oral", "conditions": "in vivo", "in_short": "as §4"}, "[25]": {"tested_on": "Mus musculus", "experiment": "Inhibition of HDAC in CD1 nu/nu mouse tumor xenografted with human HCT116 cells assessed as plasma drug level causing increase in H2BK5 acetylation at 100 mg/kg, po bid after 48 hrs by ELISA", "type": "functional, HCT-116"}, "[26]": {"experiment": "Cmax in CD1 nu/nu mouse xenografted with human HCT116 cells at 50 mg/kg, po qd for 3 weeks", "type": "ADME, organism-based, HCT-116", "set-up": "dose 50 mg/kg, route oral", "conditions": "in vivo", "in_short": "as §2"}, "[27]": {"tested_on": "Rhesus monkey", "experiment": "Dose normalized AUC in rhesus monkey at 1 mg/kg, po", "type": "ADME, organism-based, Macaca mulatta", "set-up": "dose 1 mg/kg, route oral", "conditions": "in vivo", "in_short": "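Oral exposure, dose-normalized (μM·h·kg/mg), from a PK study also run with iv dosing (rat 2 mg/kg iv, 4 mg/kg po; monkey 0.5 mg/kg iv, 1 mg/kg po). Plasma clearance, Vdss, half-life and oral bioavailability also derived.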"}, "[28]": {"experiment": "Oral bioavailability in CD-1 mouse at 10 mg/kg", "type": "ADME, organism-based", "conditions": "in vivo"}, "[29]": {"experiment": "Volume of distribution at steady state in beagle dog at 0.5 mg/kg, iv", "type": "ADME, organism-based, Canis lupus familiaris", "set-up": "dose 0.5 mg/kg, route intravenous", "conditions": "in vivo, read-out: Vdss", "in_short": "as §1"}, "[30]": {"experiment": "Plasma clearance in rhesus monkey at 0.5 mg/kg, iv", "type": "ADME, organism-based, Macaca mulatta", "set-up": "dose 0.5 mg/kg, route intravenous", "in_short": "as §1"}, "[31]": {"tested_on": "Mus musculus", "experiment": "Inhibition of HDAC in CD1 nu/nu mouse tumor xenografted with human HCT116 cells assessed as plasma drug level causing increase in H2BK5 acetylation at 200 mg/kg, po qd after 4 hrs by ELISA", "type": "functional, HCT-116"}, "[32]": {"tested_on": "Mus musculus", "experiment": "Unbound Cmin in 3 week po dosed CD1 nu/nu mouse xenografted with human HCT116 cells after 24 hrs", "type": "ADME, organism-based, HCT-116", "conditions": "in vivo"}, "[33]": {"experiment": "AUC (0 to 24 hrs) in CD1 nu/nu mouse xenografted with human HCT116 cells at 50 mg/kg, po qd for 3 weeks", "type": "ADME, organism-based, HCT-116", "set-up": "time < 24 hr, dose 50 mg/kg, route oral", "conditions": "in vivo", "in_short": "as §4"}, "[34]": {"experiment": "Plasma protein binding in beagle dog at 2 uM", "type": "ADME, cell-free, Canis lupus familiaris", "conditions": "read-out: PPB (converted)", "in_short": "as §3"}},
  "data": [
    {"compound": "Nc1ccc(-c2cccs2)cc1NC(=O)c1ccc(N2CCC3(CC2)CNC(=O)O3)nc1", "values": [
      {"measurement": "AUC/dose", "setting": "[1]", "value": 1.1, "unit": "µM·kg·h/mg"},
      {"measurement": "Drug metabolism", "setting": "[2]", "value": "metabolite_notdetected"},
      {"measurement": "clearance", "setting": "[3]", "value": 22, "unit": "mL/min/kg"},
      {"measurement": "Cmax", "setting": "[4]", "value": 56.4, "unit": "µM"},
      {"measurement": "AUC/dose", "setting": "[5]", "value": 0.3, "unit": "µM·kg·h/mg"},
      {"measurement": "INH", "setting": "[6]", "value": 9.5, "unit": "µM"},
      {"measurement": "half-life", "setting": "[7]", "value": 2, "unit": "h"},
      {"measurement": "fraction unbound at 2 µM", "setting": "[8]", "value": 0.015},
      {"measurement": "AUC at 24 h", "setting": "[9]", "value": 208, "unit": "µM·h"},
      {"measurement": "Drug metabolism", "setting": "[10]", "value": "metabolite_notdetected"},
      {"measurement": "Drug metabolism", "setting": "[11]", "value": "metabolite_notdetected"},
      {"measurement": "concentration at 24 h", "setting": "[12]", "value": 0.5, "unit": "µM"},
      {"measurement": "GI25", "setting": "[13]", "value": 50, "unit": "nM"},
      {"measurement": "GI75", "setting": "[13]", "value": 188, "unit": "nM"},
      {"measurement": "GI90", "setting": "[13]", "value": 367, "unit": "nM"},
      {"measurement": "Drug metabolism", "setting": "[14]", "value": "metabolite_notdetected"},
      {"measurement": "INH", "setting": "[15]", "value": 0.2, "unit": "µM"},
      {"measurement": "Vd", "setting": "[16]", "value": 2.1, "unit": "L/kg"},
      {"measurement": "Cmax", "setting": "[17]", "value": 32.8, "unit": "µM"},
      {"measurement": "AUC at 24 h", "setting": "[18]", "value": 371, "unit": "µM·h"},
      {"measurement": "INH", "setting": "[19]", "value": 9.9, "unit": "µM"},
      {"measurement": "INH", "setting": "[20]", "value": 14.9, "unit": "µM"},
      {"measurement": "concentration at 24 h", "setting": "[21]", "value": 5, "unit": "µM"},
      {"measurement": "INH", "setting": "[22]", "value": 14.3, "unit": "µM"},
      {"measurement": "Cmax", "setting": "[23]", "value": 40.4, "unit": "µM"},
      {"measurement": "AUC at 24 h", "setting": "[24]", "value": 566, "unit": "µM·h"},
      {"measurement": "INH", "setting": "[25]", "value": 0.3, "unit": "µM"},
      {"measurement": "Cmax", "setting": "[26]", "value": 3.5, "unit": "µM"},
      {"measurement": "AUC/dose", "setting": "[27]", "value": 1.8, "unit": "µM·kg·h/mg"},
      {"measurement": "bioavailability", "setting": "[28]", "value": 82, "unit": "%"},
      {"measurement": "Vd", "setting": "[29]", "value": 2.2, "unit": "L/kg"},
      {"measurement": "clearance", "setting": "[30]", "value": 27, "unit": "mL/min/kg"},
      {"measurement": "INH", "setting": "[31]", "value": 17.2, "unit": "µM"},
      {"measurement": "fCmin", "setting": "[32]", "value": 48, "unit": "nM"},
      {"measurement": "AUC at 24 h", "setting": "[33]", "value": 40, "unit": "µM·h"},
      {"measurement": "fraction unbound at 2 µM", "setting": "[34]", "value": 0.024}
    ]}
  ]
}
